From article PMC10043961 (Biomedicine & Pharmacotherapy, 2023)
Values joined by “and” are separate entries in the source; they are usually repeats but may differ in a detail not shown here. Equal values may be shown once. “Also recorded” adds a separate entry of the source. Read-outs that look alike come from different tables or passages of the source.

Columns and labels:
[1] = tested on: ecto-5′-nucleotidase (NT5E) or (CD73); assay: Western blot of NT5E; assay type: cell-based
Procedure, shortened: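 Vehicle- and test compound-treated cells were lysed in RIPA buffer with protease inhibitors, and protein was measured by BCA in triplicate. Lysates were separated by SDS-PAGE and transferred to nitrocellulose. Membranes were blocked in 5% skim milk/TBS and probed with anti-NT5E/CD73 primary antibody.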

[2] = tested on: SARS-CoV-2 (USA-WA1/2020); assay: microbe, parasite or virus in culture; assay type: cell-based; conditions: for EC50: Severe acute respiratory syndrome coronavirus 2, Huh7.5, read-out: EC50(µM) (R^2); for IC50: Severe acute respiratory syndrome coronavirus 2, Huh7.5, read-out: IC50, inhibitory viral replication concentration at 50%
Vero E6 cells [3] = conditions: Vero E6, 1–10 µM, 24 h
in vitro = conditions: human
[4] = cited from earlier work
SARS-CoV-2 [5] = assay type: cell-based
SARS-CoV-2 Mpro [6] = biological target: T1, SARS-CoV-2 Mpro (Severe acute respiratory syndrome coronavirus 2, UniProt P0DTD1); assay: biochemical; conditions: for IC50: IC50 against Mpro activity
[7] = tested on: SARS-CoV-2 viral clearance; conditions: patients hospitalized with COVID-19 ref 62; cited from earlier work
[8] = data from DrugBank ref 49; cited from earlier work
[9] = tested on: SARS-CoV-2 (USA-WA1/2020); assay type: cell-based
[10] = Mouse pharmacokinetics: plasma and epithelial lining fluid; assay type: in vivo, mice
Procedure, shortened: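 Female 6-week-old CD1 mice were dosed PO once daily for 7 days. […] Plasma and BAL were assayed by LC-MS/MS against spiked standard curves. ELF levels came from urea normalization (VELF = VBAL × UreaBAL/Ureaplasma). Free drug was calculated as total × fraction unbound from rapid equilibrium dialysis.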

[11] = tested on: SARS-CoV-2 double-stranded RNA; assay type: cell-based
Vero E6 cells [12] = conditions: for Drug-induced toxicity, LDH release (in words): Vero E6, 24 h; for Effect on cellular ATP levels (in words): Vero E6, Cell Titer Glo
[13] = tested on: SARS-CoV-2 double-stranded RNA; assay type: cell-based; remark: listed apart in the source
SARS-CoV-2 [14] = assay: microbe, parasite or virus in culture; assay type: cell-based; conditions: Severe acute respiratory syndrome coronavirus 2, Vero
[15] = tested on: pyrimidine synthesis (DHODH) in Vero E6 cells; assay: Metabolomic analysis of Vero E6 cells, de novo pyrimidine synthesis; assay type: cell-based; conditions: 24 h; for Pyrimidine synthesis, UMP levels (in words): Vero E6, 10 µM
Procedure, shortened: (§1)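 Vero E6 cells at 80% confluence were treated for 24 h with test compound (1, 5 or 10 µM) in regular culture medium, with DMSO as vehicle. Cells were washed with ice-cold PBS and scraped into ice-cold 80% methanol for LC-MS metabolomics. Metabolites were matched to an in-house database (10 ppm mass, 0.5 min retention time tolerance), and peak integration was manually curated.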

[16] = tested on: purine synthesis pathway in Vero E6 cells; assay: Metabolomic analysis of Vero E6 cells, purine synthesis pathway; assay type: cell-based; conditions: Vero E6, 1 and 5 µM
Procedure, shortened: as §1

SARS-CoV-2 Mpro [17] = biological target: T1, SARS-CoV-2 Mpro; assay type: binding
[18] = read-out: Inhibition of Mpro activity
[19] = mice, 10 mg/kg PO daily for 7 days, 10 mg/kg

## O=C1C(O)=C([C@H]2CC[C@H](c3ccc(Cl)cc3)CC2)C(=O)c2ccccc21 [Atovaquone]
[1]; 5 µM
  NT5E protein expression, quantification (in words): significant decrease
[1]; atovaquone treated cells
  NT5E expression (in words): significantly downregulated
[2]
  EC50: 6.2 µM
  IC50: 6.8 µM
Vero E6 cells [3]
  Phospholipidosis, NBD-PE (in words): did not show phospholipidosis
In vitro
  CC50: > 100 µM
[4]
  serum levels: > 40 µM
SARS-CoV-2 [5]
  Viral replication in the presence of uridine (in words): significant inhibition for viral replication regardless the uridine concentration
SARS-CoV-2 Mpro [6]; read-out: Inhibitory effect on Mpro activity
  inhibition at 50 µM: ~35%
[7]
  primary endpoint: effect on SARS-CoV-2 viral clearance compared with placebo: did not meet the primary endpoint
[8]
  Protein bound: > 99.9%
[9]
  Antiviral effect on SARS-CoV-2 replication (in words): dose-dependent inhibition
[10]; mice 20 mg/kg PO daily for 7 days versus human values of ref 57
  Cmax in mice compared to BID dosing in HIV infected volunteers: 2–5 fold
[10]; mice, 20 mg/kg PO daily for 7 days
  peak total plasma concentration: 100 µg/mL
[10]; mice, 20 mg/kg PO daily for 7 days, urea normalized, 20 mg/kg
  peak free epithelial lining fluid (ELF) concentration: 70 nM
[10]; mice, 20 mg/kg PO daily for 7 days, 20 mg/kg
  peak free plasma level: ~44 nM
[10]; mouse, in vivo
  half-life: 18 to 38 h
[11]
  dsRNA staining compared to DMSO-treated control cells: striking reduction in dsRNA staining
Vero E6 cells [12]
  Drug-induced toxicity, LDH release (in words): did not elicit substantial LDH release
[13]
  dsRNA staining compared to DMSO-treated control cells: striking reduction in dsRNA staining
SARS-CoV-2 [14]
  IC50: 0.02 µM
[15]; Vero E6, 1 µM and 5 µM
  Pyrimidine synthesis, UMP levels versus orotate and dihydroorotate (in words): does not inhibit pyrimidine synthesis
[15]
  Pyrimidine synthesis, UMP levels (in words): significant depletion in UMP levels
[15]; listed as atovaquone
  Pyrimidine synthesis, UMP levels (in words): significant inhibition in pyrimidine synthesis
[16]
  Free guanosine, inosine and adenosine levels (in words): downregulation of adenosine, guanosine, and inosine levels
[16]; listed as atovaquone
  Free guanosine, inosine and adenosine levels (in words): significant depletion

## COc1ccccc1Oc1c(NS(=O)(=O)c2ccc(C(C)(C)C)cc2)nc(-c2ncccn2)nc1OCCO [Bosentan]
[9]
  Antiviral effect on SARS-CoV-2 replication (in words): modest dose-dependent antiviral effects
Vero E6 cells [12]
  Drug-induced toxicity, LDH release (in words): minimal impact
  Effect on cellular ATP levels (in words): minimal impact

## COc1cccc2c1C(=O)c1c(O)c3c(c(O)c1C2=O)C[C@@](O)(C(C)=O)C[C@@H]3O[C@H]1C[C@H](N)[C@H](O)[C@H](C)O1 [Daunorubicin]
[9]
  Antiviral effect on SARS-CoV-2 replication (in words): dose-dependent inhibition
Vero E6 cells [12]
  Drug-induced toxicity, LDH release (in words): toxic to cells at high doses

## CCCCc1oc2ccc(NS(C)(=O)=O)cc2c1C(=O)c1ccc(OCCCN(CCCC)CCCC)cc1 [Dronedarone]
[2]
  EC50: 0.38 µM
  IC50: 0.38 µM
In vitro
  CC50: 20.2 µM
SARS-CoV-2 Mpro [6]
  Inhibition of Mpro activity (in words): significant inhibition
  IC50: 18 µM
SARS-CoV-2 Mpro [6]; [18]
  inhibition at 50 µM: 50%
[9]
  Antiviral effect on SARS-CoV-2 replication (in words): dose-dependent inhibition
Vero E6 cells [12]
  Drug-induced toxicity, LDH release (in words): particularly toxic at IC50 concentrations

## CCN(CC)C(=O)/C(C#N)=C/c1cc(O)c(O)c([N+](=O)[O-])c1 [Entacapone]
SARS-CoV-2 Mpro [17]
  Mpro covalently modified: 15–20%
SARS-CoV-2 Mpro [6]
  Inhibition of Mpro activity (in words): significant inhibition
  IC50: 9 µM and 9.04 µM
SARS-CoV-2 Mpro [6]; [18]
  inhibition at 50 µM: 50%
[9]
  Antiviral effect on SARS-CoV-2 replication (in words): did not elicit a reproducible antiviral effect

## COC(=O)Nc1nc2ccc(C(=O)c3ccccc3)cc2[nH]1 [Mebendazole]
[2]
  Antiviral activity in Huh7.5 cells (in words): lacks strong inhibitory activity; also recorded: less effective
In vitro
  CC50: > 100 µM
[4]; patients receiving 10 mg/kg every 6 h (total 40 mg/kg/day) ref 60
  peak plasma levels of patients: 0.3 to 1.69 µM
SARS-CoV-2 Mpro [6]
  Inhibition of Mpro activity (in words): significant inhibition
  IC50: 19 µM and 19.9 µM
[9]
  Antiviral effect on SARS-CoV-2 replication (in words): dose-dependent inhibition
[10]; mice, 10 mg/kg PO daily for 7 days
  time of maximum total plasma concentration after the last dose: ≤ 90 min
[10]; [19]
  maximum total plasma concentration: 697.67 ng/mL and 2.36 µM
  peak free drug level in ELF: ~550 ng/mL and ~1.8 µM
Vero E6 cells [12]
  Drug-induced toxicity, LDH release (in words): absence of overt toxicity

## O=C1c2c(O)ccc(O)c2C(=O)c2c(NCCNCCO)ccc(NCCNCCO)c21 [Mitoxantrone]
[9]
  Antiviral effect on SARS-CoV-2 replication (in words): dose-dependent inhibition
Vero E6 cells [12]
  Drug-induced toxicity, LDH release (in words): did not elicit substantial LDH release

## C[C@@H]1O[C@@H](O[C@H]2C[C@@H](O)[C@]3(CO)[C@H]4[C@H](O)C[C@]5(C)[C@@H](C6=CC(=O)OC6)CC[C@]5(O)[C@@H]4CC[C@]3(O)C2)[C@H](O)[C@H](O)[C@H]1O [Ouabain]
[2]
  EC50: 0.07 µM
  IC50: 0.075 µM
In vitro
  CC50: > 100 µM
[9]
  Antiviral effect on SARS-CoV-2 replication (in words): dose-dependent inhibition
  IC50 against SARS-CoV-2 (in words): low nanomolar range
Vero E6 cells [12]
  Drug-induced toxicity, LDH release (in words): absence of overt toxicity

## C=C[C@H]1C[N@@]2CC[C@H]1C[C@@H]2[C@@H](O)c1ccnc2ccc(OC)cc12 [Quinidine]
[9]
  Antiviral effect on SARS-CoV-2 replication (in words): modest dose-dependent antiviral effects
Vero E6 cells [12]
  Drug-induced toxicity, LDH release (in words): minimal impact
  Effect on cellular ATP levels (in words): minimal impact

## COc1cccc(-c2ccc(NC(=O)C3=C(C(=O)O)CCC3)c(F)c2)c1 [vidofludimus]
SARS-CoV-2 [5]
  Viral replication in the presence of uridine (in words): inhibitory activity was reversed with addition of uridine; also recorded: activity changed based on the uridine addition
